Source: ChEMBL document CHEMBL1124637, “Synthesis and antiviral activity of several 2,5'-anhydro analogues of 3'-azido-3'-deoxythymidine, 3'-azido-2',3'-dideoxyuridine, 3'-azido-2',3'-dideoxy-5-halouridines, and 3'-deoxythymidine against human immunodeficiency virus and Rauscher-murine leukemia virus” (J Med Chem, 1989)

Tests used:
CCRF-CEM [1] = test: Concentration of compound required to inhibit 50% of viral replication of human immunodeficiency virus in CEM-F cells; type: functional, cell-based
CCRF-CEM [2] = test: Concentration of compound required to inhibit 50% of host cell replication of human immunodeficiency virus in CEM-F cells; type: functional
[3] = tested on: Rauscher murine leukemia virus; test: Concentration of compound required to inhibit 50% of host cell replication of Rauscher-Murine leukemia virus; type: functional
[4] = Ratio of TICD50 to that of IC50 of Rauscher-Murine leukemia virus (R-MuLv); type: functional; set-up: reference not given here
[5] = Ratio of TICD50 to that of IC50 of human immunodeficiency virus (HIV-1); type: functional; set-up: reference not given here
[6] = tested on: Rauscher murine leukemia virus; test: Concentration of compound required to inhibit 50% of viral replication of Rauscher-Murine leukemia virus; type: functional, organism-based
[7] = Metabolic stability (Half life) at pH-2.0 was evaluated; type: ADME
How it was run: (§1)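 Chemical (non-enzymatic) stability. Each compound at 2 mg/mL was incubated in 0.01 N HCl (pH 2.0) at 37 °C. Aliquots taken at various times were run on reverse-phase C-18 HPLC with a linear 0–30% CH3CN gradient into 0.01 M ammonium acetate (pH 5.5) over 30 min, with UV detection at 254 nm. Remaining anhydro compound, released parent nucleoside and pyrimidine base were quantified, and the half-life was derived.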

[8] = Metabolic stability (Half life)of the compound at pH-7.4 was evaluated; type: ADME
How it was run: (§2)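 Compound at 2 mg/mL held at 37 °C in phosphate-buffered saline, pH 7.4, with no enzymes present. At various times, aliquots were analysed by reverse-phase C-18 HPLC with a linear 0–30% CH3CN gradient into 0.01 M ammonium acetate (pH 5.5) over 30 min, monitored by UV at 254 nm. Intact anhydro compound, generated parent nucleoside and pyrimidine base were measured, and the half-life was derived.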

[9] = Metabolic stability (Half life) at pH-7.4 was evaluated; type: ADME; how it was run: as §2
[10] = Metabolic stability (Half life)of the compound at pH-2.0 was evaluated; type: ADME; conditions: read-out: T1/2 h/; how it was run: as §1
[11] = tested on: Rauscher murine leukemia virus; test: Cytotoxic concentration of compound required to inhibit 50% of host cell replication of Rauscher-Murine leukemia virus; type: functional

Compound | IC50 (CCRF-CEM [1]) [µM] | CC50 (50% host cell growth inhibition) (CCRF-CEM [2]) [µM] | TCID50 [3] [µM] | Ratio [4] | Ratio [5] | IC50 [6] [µM] | half-life [7] [h] | half-life [8] [h] | half-life [9] [h] | half-life [10] [h] | half-life ([7]; read-out: T1/2 h/) [h] | TCID50 [11] [µM] | TCID50 (CCRF-CEM [2]) [µM]
[N-]=[N+]=N[C@H]1C[C@H](n2cc(Br)c(=O)[nH]c2=O)O[C@@H]1CO | 8.73 | 127 | >301 | 1309 | 15 | 0.23 |  |  |  |  |  |  | 
[N-]=[N+]=N[C@H]1C[C@H](n2cc(I)c(=O)[nH]c2=O)O[C@@H]1CO | 12.6 | 153 | >264 | 1257 | 12 | 0.21 |  |  |  |  |  |  | 
CC1=CN([C@H]2C[C@H](N=[N+]=[N-])[C@@H](CO)O2)C(N)NC1=O (stereo partly specified) | 12 | 470 | >376 | 3 | 39 | 114 | 2.33 | > 168 |  |  |  |  | 
[N-]=[N+]=N[C@H]1C[C@H]2O[C@@H]1COC1NC(=O)C(Br)=CN12 (stereo partly specified) | 28 | 168 | >319 | 20 | 6 | 16.1 | 0.238 |  | 60.5 |  |  |  | 
[N-]=[N+]=N[C@H]1C[C@H]2O[C@@H]1COC1NC(=O)C=CN12 (stereo partly specified) | 4.95 | >100 |  |  | 20 |  |  |  | 120 | 0.188 |  |  | 
CC1=CN2C(NC1=O)OC[C@H]1O[C@@H]2C[C@@H]1N=[N+]=[N-] (stereo partly specified) | 0.56 | >100 | >400 | 1481 | 179 | 0.27 |  |  | > 75 |  | 0.492 |  | 
[N-]=[N+]=N[C@H]1C[C@H]2O[C@@H]1COC1NC(=O)C(I)=CN12 (stereo partly specified) | 27.1 | 194 | >277 | 16 | 7 | 17.7 |  |  |  |  |  |  | 
CC1=CN2C(NC1=O)OC[C@@H]1CC[C@H]2O1 (stereo partly specified) | 48 | 346 |  | 1 | 7 | > 480 | 0.00381 | 84.3 |  |  |  | >480 | 
Cc1cn([C@H]2CC[C@@H](CO)O2)c(=O)[nH]c1=O | 0.38 |  | >442 | 1 | 631 | > 442 |  |  |  |  |  |  | 
[N-]=[N+]=N[C@H]1C[C@H](n2ccc(=O)[nH]c2=O)O[C@@H]1CO [NAVURIDINE] | 2.76 |  | >395 | 3 | 60 | 138 |  |  |  |  |  |  | 166
Cc1cn([C@H]2C[C@H](N=[N+]=[N-])[C@@H](CO)O2)c(=O)[nH]c1=O [ZIDOVUDINE] | 0.1 |  | >400 | 17391 | 290 | 0.023 |  |  |  |  |  |  | 
